The list is not random: actives were taken first. Their share in the collection is about 3.5%.
RGS4 act: RGS4 potentiators or activators, primary screen, cell-based, HEK293 M3R inducible RGS4, calcium flux; B-score at 10 µM; carbachol calcium flux Fluo4; active compounds read low; 310,000 tested, 0.92% active; AID 463111, 2010;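 active = B-score of the integrated calcium signal more than 4 SD below the library mean, with starting fluorescence not abnormally high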;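 note: negative B-score means reduced calcium response which marks RGS4 activation or potentiation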
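Reagent: ECmax carbachol challenge; Test system: M3R-expressing HEK293 line, RGS4 induced by doxycycline; Schedule: overnight RGS4 induction, 30 min dye load 37 °C, 20 min compound RT; Detection: calcium dye Fluo4 fluorescence; Read-out: Agonist-evoked peak-minus-minimum fluorescence over baseline, integrated ratio, B score.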
RGS4 block: RGS4 inhibitors, primary screen, cell-based, HEK293 M3R inducible RGS4, calcium flux; Fluo-4 calcium flux; active compounds read high; triggered by carbachol at its EC20; B-score at 10 µM; AID 463165, 2010; 310,000 tested, 0.45% active;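 active = B-score, a plate-corrected calcium signal, over three deviations above library mean, with baseline fluorescence within five deviations of library mean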;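 note: RGS4 expression induced by doxycycline in cells with stable M3 receptor; B-score is computed from the integrated fluorescence ratio over baseline after carbachol; higher B-score means a larger calcium signal and so more RGS4 inhibition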
Target sequence (P49798 whole entry, looked up): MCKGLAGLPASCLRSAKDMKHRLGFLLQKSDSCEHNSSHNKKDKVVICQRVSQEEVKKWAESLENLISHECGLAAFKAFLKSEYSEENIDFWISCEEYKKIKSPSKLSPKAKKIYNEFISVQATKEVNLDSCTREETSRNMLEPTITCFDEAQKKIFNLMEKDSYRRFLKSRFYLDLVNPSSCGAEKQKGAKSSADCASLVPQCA
MrgX1 agonist: agonists of human MrgX1 receptor, primary screen, HEK293 cells, Fluo-4 calcium flux; Fluo-4 calcium fluorescence, agonist mode; active compounds read high; B-score at 10 µM; 310,000 tested, 0.44% active;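 active = calcium response B-score plate-corrected fluorescence ratio at least 3 library SD, with starting fluorescence B-score inside 5 SD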
Target sequence (Q96LB2 whole entry, looked up): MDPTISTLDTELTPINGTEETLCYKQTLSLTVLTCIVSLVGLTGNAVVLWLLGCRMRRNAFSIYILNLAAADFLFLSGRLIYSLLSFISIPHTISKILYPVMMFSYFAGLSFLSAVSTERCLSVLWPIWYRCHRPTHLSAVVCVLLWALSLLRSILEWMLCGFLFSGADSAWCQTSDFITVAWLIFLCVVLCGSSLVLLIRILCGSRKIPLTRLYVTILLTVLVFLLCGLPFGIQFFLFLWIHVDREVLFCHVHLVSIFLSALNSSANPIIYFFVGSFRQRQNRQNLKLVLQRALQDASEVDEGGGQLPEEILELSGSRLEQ
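System: HEK293 cells stably expressing human MrgX1 receptor; Dosing: test compound in the initial addition of three; Schedule: overnight plating, then 30 min 37 °C plus 30 min room-temperature dye loading; Detection: kinetic calcium dye fluorescence, Fluo-4 NW; Controls: per-plate positive and negative controls for Z′ factor.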
MrgX1 allo act: positive allosteric modulators of MrgX1, primary screen, HEK293 cells, Fluo-4 calcium flux. 310,000 tested, 0.63% active. FDSS; active compounds read high. Mas-related G-protein coupled receptor member X1 (Homo sapiens), Q96LB2. B-score at 10 µM;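 active = plate-corrected calcium response at least 3 library SD above typical, normal starting fluorescence, not activating the receptor alone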;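 note: compound read alongside a low EC10 to EC30 dose of BAM8-22 agonist; peak minus trough fluorescence over baseline measured at the second addition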
MrgX1 antagonist: antagonists of human MrgX1 receptor, primary screen, HEK293 cells, Fluo-4 calcium flux; Mas-related G-protein coupled receptor member X1 (Homo sapiens), Q96LB2; BAM8-22 antagonism; active compounds read low; B-score at 10 µM; 310,000 tested, 1.3% active; AID 588676, 2011;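 active = calcium-response B-score plate-corrected more than 3 library SD below zero, starting fluorescence within 5 deviations, no agonist response on first addition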;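 note: peak minus trough fluorescence over baseline after final BAM8-22 challenge near maximal dose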
Starred values were filed as active, the others as inactive; i = inactive; . = no result given.

SMILES	RGS4 act	RGS4 block	MrgX1 agonist	MrgX1 allo act	MrgX1 antagonist
CC(C)OCCCN(C)C1CCN(S(=O)(=O)c2csc(C(N)=O)c2)CC1	i	i	i	i	i
COc1cccc(NC(=O)CSC2=NN3CCCC(=O)N=C3S2)c1	i	i	i	i	i
Cc1onc(-c2c(F)cccc2Cl)c1C(=O)NC(=S)Nc1c(C)n(C)n(-c2ccccc2)c1=O	-9.9*	i	i	i	i
CCCOc1ccc(/C=C/c2[nH]c(=O)[nH]c(=O)c2[N+](=O)[O-])cc1OCC	i	i	i	i	i
On1c2c(c3c4nonc4ccc31)CCCC2	i	i	27*	i	i
CC(NC(=O)C1CC2CCCC(C1)C2=O)c1ccccc1 (stereo not given)	i	i	i	i	i
CCOC(=O)c1cc(C#N)c(Oc2ccccc2OC)nc1-c1ccccc1	i	i	i	i	i
CCOc1cc(/C=C2/C(=O)ON=C2C)ccc1O	i	i	33*	i	i
CCOC(=O)CN=C/C(C(=O)Nc1nccs1)=C(/C)O	i	i	i	i	i
CN1CCN(CCC(=O)N2c3ccccc3Sc3ccc(C(F)(F)F)cc32)CC1	i	i	i	i	-8.2*
O=C(Nc1ccc2c(c1)OCO2)Nc1ccc2c(c1)OCO2	i	i	i	i	i
COc1cc(=O)[nH]c(SCC(=O)Nc2ccc3ccccc3c2)n1	i	i	i	i	i
CCOC(=O)c1cc(C#N)c(Oc2cccc(C(F)(F)F)c2)nc1-c1ccccc1	-7.8*	i	i	i	i
COc1ccc(S(=O)(=O)N2CCC3(CC2)CC(=O)c2ccccc2O3)cc1C	i	i	i	i	i
CN(C)c1nc2ccc(OCCN3CCCCC3)cc2s1	-7.3*	i	i	i	i
Cn1cnnc1SCC(=O)Nc1cc(S(=O)(=O)N2CCCCCC2)ccc1Cl	i	i	i	i	i
COc1ccc(CN(C(=O)c2cc3ccccc3oc2=O)C2CCCC2)cc1	i	i	i	i	-5*
COc1ccc(/C(=C/c2ccc(OC(F)F)c(OC)c2)C(=O)O)cc1OC	i	i	i	i	-5.8*
CCNC(=S)N/N=C(\C)c1ccc2c(c1)OCCO2	i	i	i	i	-6.5*
CC(C)(C)C(=O)NC(=S)NNC(=O)c1ccc(-c2ccccc2)cc1	-7.5*	i	179*	i	i
CCCCCCCCCCCCOC(=O)C[N+](C)(C)C	-8.9*	i	i	i	i
CCCNC(=O)Cn1c(=O)/c(=C\c2ccc(-c3ccc([N+](=O)[O-])cc3)o2)s/c1=C\C(=O)C(C)(C)C	i	i	i	i	-9.5*
CN(C)c1ccc(/C=C/c2cc[n+](C)cc2)cc1	i	i	37*	i	i
Cc1cc2c(cc1S(=O)(=O)CCC(=O)N(C)Cc1ccccc1)OCC(=O)N2	i	i	i	i	i
CN(C)c1ccc(-c2nn3c(C4CCCCC4)nnc3s2)cc1	i	i	i	i	i
SMILES	RGS4 act	RGS4 block	MrgX1 agonist	MrgX1 allo act	MrgX1 antagonist
COc1ccccc1C(=O)NNC(=S)NC(=O)c1sc2ccccc2c1Cl	-8.7*	i	36*	i	i
O=C(N/C=C\n1cnc2cc(C(F)(F)F)ccc21)c1ccc([N+](=O)[O-])cc1	i	i	i	i	i
CC(C)(C)N(Cc1ccccc1)C(=O)CSc1nc2ccccc2c(=O)[nH]1	i	i	i	i	i
CCn1c(-c2csc(-c3ccccc3)n2)n[nH]c1=S	i	i	i	i	i
CCOC(=O)c1c(C)nc2c(c1-c1cc(OC)ccc1OC)C(=O)c1ccccc1-2	i	i	i	i	i
COc1ccc(-c2c(-c3ccc(O)cc3O)n[nH]c2C)cc1OC	i	i	i	i	i
COc1ccc(Nc2nc(-c3cccc(OC)c3O)nc3ccccc23)cc1	-7.6*	i	i	i	i
CN1CCCCC1CCN1c2ccccc2Sc2ccc(S(C)=O)cc21 (stereo not given)	-7.3*	i	i	i	i
CCCCC(=O)N/N=C(\C)c1cccc(NC(=O)C2CC2)c1	i	i	i	i	-5.6*
CCOC(=O)C1CCN(C(=O)c2ccc3c(Cl)c4c(nc3c2)CCCC4)CC1	i	i	i	i	i
CC(CN1CCCCC1)C(=O)NNC(=O)C12CC3CC(CC(C3)C1)C2 (stereo not given)	i	i	i	7.6*	i
Cc1ccc(C(=O)Nc2cc3[nH]c(=O)oc3cc2C)cc1	i	i	i	i	i
Cc1ccc2nc(-c3ccncc3)c(NC3CCCC3)n2c1	i	i	i	i	i
COc1cc(OC)c(OC)cc1/C=N/NC(=O)CSc1ccccc1F	i	i	i	i	i
CCN1CCN(c2c(Cl)cccc2NC(=O)c2ccc([N+](=O)[O-])o2)CC1	-7.5*	i	i	i	i
CCN(CC)c1ccc(/C=N/N=C(N)N)c(O)c1	i	i	i	7.8*	-5.5*
CCCCNC(=O)COC(=O)c1cc(C)oc1C	i	i	i	i	i
O=C(Nc1ccc(-c2nc3c(ccc4ccccc43)o2)cc1)c1ccco1	i	i	i	i	i
C#CCOC(=O)Nc1cc(C)n(-c2ccccc2)n1	i	i	i	i	i

Screening results deposited in PubChem BioAssay by Johns Hopkins Ion Channel Center.
